# Hits are enriched below; roughly 2.2% of the tested compounds scored in any of these assays.
# SIRT5 block = blocks human SIRT5 desuccinylation of peptide. Q9NXA8. Purified SirT5, succinyl-peptide AMC, trypsin-coupled fluorescence. inhibition, % at 15 µM. 1.1% of 330,000 active. AID 652115; in the data active = inhibition above about 15%
# Target sequence (Q9NXA8 whole entry, looked up): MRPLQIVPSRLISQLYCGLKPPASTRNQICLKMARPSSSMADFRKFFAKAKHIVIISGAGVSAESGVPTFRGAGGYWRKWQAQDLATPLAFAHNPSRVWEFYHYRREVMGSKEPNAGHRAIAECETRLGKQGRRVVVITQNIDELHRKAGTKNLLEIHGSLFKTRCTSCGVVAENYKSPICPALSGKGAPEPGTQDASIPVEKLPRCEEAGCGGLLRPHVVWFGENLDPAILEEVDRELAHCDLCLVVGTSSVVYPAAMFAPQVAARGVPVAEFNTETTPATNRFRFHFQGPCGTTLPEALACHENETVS
# FN deposition inh = fibronectin deposition inhibition | inhibition, % at 12.6 µM | 0.086% of 350,000 active | AH1F fibroblasts, Alexa488-fibronectin deposition fluorescence, overnight;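 active = mean inhibition across replicates of 30% or more, regardless of how many single replicates reach that level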;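 also: positive control wells lacked labelled fibronectin entirely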
#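 Measured by – fluorescence 485/525 nm · System – AH1F fibroblast monolayer, labelled fibronectin deposition · Amount – 10000 cells per well · Buffer or medium – serum-reduced DMEM (2% serum) · Doses – single dose, pinned · Also added – fluorescent fibronectin at 24 nM final · Schedule – 1 h cell attachment, overnight exposure to compound and label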
# FGF22 binding = binders of recombinant human FGF22 by thermal shift; Q9HCT0; SYPRO orange fluorescence; percent of sucrose octasulfate shift, DMSO zero; activity (Tm shift, normalised), % at 9.99 µM; 1.5% of 340,000 active; AID 651658;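 active = mean Tm shift, scaled 0 neutral to 100 positive control, at about 1.3% or above, every replicate too, limit read from the data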
# Target sequence (Q9HCT0 whole entry, looked up): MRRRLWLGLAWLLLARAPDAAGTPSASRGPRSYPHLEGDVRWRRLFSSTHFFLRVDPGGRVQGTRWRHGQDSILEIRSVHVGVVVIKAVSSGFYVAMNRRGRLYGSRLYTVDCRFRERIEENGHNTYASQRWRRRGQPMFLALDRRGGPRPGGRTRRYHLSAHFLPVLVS
# ERAP1 HTS inh = blocks human ERAP1 aminopeptidase activity; Q9NZ08; recombinant ERAP1, Leu-AMC fluorescence, 60 min; inhibition, % at 10.7 µM; 0.15% of 340,000 active; AID 652197;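 active = mean replicate inhibition of at least 30%, or all replicates individually reaching that 30% level; inactive = mean below 30% and not every replicate reaching it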;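 also: 0% = neutral control wells and 100% = L-leucinethiol positive control wells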
# PGC1a acetyl inh = PGC1a acetylation modulation, inhibitor mode; 0.17% of 350,000 active; inhibition, % at 15.6 µM; U2OS PGC1a acetylation, AlphaScreen anti-acetyl-lysine; with virally co-expressed GCN5 acetyltransferase;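 active = every replicate shows inhibition of at least 40%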;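 also: 0% = neutral control wells and 100% = positive control wells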
# Numbers without * were called inactive; ? = inconclusive; / = no result given; ! = not confirmed by another sample.
SMILES,SIRT5 block,FN deposition inh,FGF22 binding,ERAP1 HTS inh,PGC1a acetyl inh
CNS(=O)(=O)c1cc(C(=O)O)ccc1OC,-2.2,-7.2,43.0*,2.8,-3.5
CCc1cccc2c(C#N)cn(CC(=O)NCc3ccco3)c12,/,/,/,/,0.2
COc1cc(N(C)C)ccc1C=c1c2ccccc2n2c1cc(-c1ccccc1)[n+]2C,3.6,4.9,-0.7,39.7*,15.3
COC(=O)c1cc(C#N)c(Oc2ccc(OC)cc2)nc1C,/,/,/,/,-8.0
CCOC(=O)C1CCN(c2cc(C)nc3ccc(OC)cc23)CC1,1.3,-8.8,0.2,-0.8,11.9
COc1cccc(/C=C/C(=O)OCC(=O)Nc2ccc(N3CCOCC3)cc2)c1OC,-0.7,-10.7,43.9*,-0.8,/
Cc1nccc(-c2ccc(-n3cnc4ccccc43)cc2)n1,/,/,/,/,20.5
CC=Cc1ccc2n(c1=O)C[C@H]1[C@H](CO)[C@@H](C(=O)NC3CCCCC3)N(C(=O)C3CC3)[C@@H]21 (mixture of isomers),6.8,/,-0.3,1.6,/
Cc1ccc(S(=O)(=O)N(C)C[C@@H]2Oc3ncc(C#Cc4ccc(C(F)(F)F)cc4)cc3C(=O)N([C@H](C)CO)C[C@@H]2C)cc1,24.8*,/,-0.5,0.5,-6.6
CCOC(=O)C1(C)/C(=N/Nc2ccccc2OC)C(=O)C(=O)N1c1ccccc1 (stereo not given),0.2,-3.6,43.0*,-1.9,-5.5
C=C(C)CN(CC)C(=O)CSc1nc(O)cc(=O)n1C1CCCC1,0.9,15.3,43.1*,4.7,2.1
O=C(NCCc1ccccc1)[C@H]1N[C@H]2c3ccc(-c4ccc(F)cc4)c(=O)n3C[C@H]2[C@@H]1CO,-5.0,/,0.3,9.4,10.0
Cc1[nH]c(=O)[nH]c(=O)c1Cc1cccc2ccccc12,5.4,-11.3,43.3*,-9.6,-4.9
COc1ccc(CC(=O)NC(C)c2nnc(SCC(=O)c3ccc(OC)cc3)n2C)cc1 (stereo not given),-1.8,1.6,0.5,4.5,/
C[C@H](CO)N1C[C@H](C)[C@H](CN(C)Cc2ccccc2)Oc2ncc(-c3ccccc3F)cc2C1=O,-2.3,-1.1,0.1,0.6,7.0
C[C@H](CO)N1C[C@H](C)[C@H](CN(C)C(=O)NC2CCCCC2)Oc2ccc(NC(=O)CCN3CCOCC3)cc2C1=O,-3.3,/,0.0,1.3,4.3
COc1ccc(S(=O)(=O)NNC(=O)C2CC(c3cccnc3)=NO2)cc1 (stereo not given),-4.7,4.1,43.6*,-2.1,7.2
COCC(=O)Nc1ccc2c(c1)[C@@H]1C[C@@H](CC(=O)NCc3cccnc3)O[C@@H](CO)[C@@H]1O2,-1.9,/,0.0,-1.2,4.5
C[C@@H]1CN([C@@H](C)CO)C(=O)c2cc(NS(=O)(=O)c3ccccc3)ccc2O[C@@H](C)CCCCO[C@H]1CN(C)Cc1ccc(C(F)(F)F)cc1,17.7*,-13.8,/,-1.0,-6.5
COc1ccc(S(=O)(=O)N(C)C[C@@H]2OCCCC[C@H](C)Oc3ccc(NS(=O)(=O)c4ccc(C)cc4)cc3C(=O)N([C@H](C)CO)C[C@H]2C)cc1,21.6*,/,0.6,1.3,5.2
O=c1oc2c(CN3CCCCC3)c(O)ccc2cc1-c1nc2ccccc2[nH]1,-1.0,/,0.0,-11.1,-8.6
Cc1noc(C)c1NC(=O)Nc1ccc2c(c1)C(=O)N([C@@H](C)CO)C[C@@H](C)[C@H](CN(C)C(=O)CCCN(C)C)OCCCC[C@@H](C)O2,5.4,/,-0.5,-0.8,-2.9
Cn1nc(C(=O)N2CCCCC2)c2c1-c1ccccc1S(=O)(=O)C2,3.9,-5.7,-0.1,-2.5,47.9*
Nc1nccc(-c2ccc(-n3cnc4ccccc43)cc2)n1,20.6*,4.3,42.3,-2.8,?
O=C(NCCc1ccc(Cl)cc1)C1CCC(=O)N(C2CCCCCC2)C1 (stereo not given),24.8*,1.9,-0.3,-0.9,-12.3
SMILES,SIRT5 block,FN deposition inh,FGF22 binding,ERAP1 HTS inh,PGC1a acetyl inh
N#Cc1nccnc1S(=O)(=O)c1cccs1,-1.0,40.0*,/,/,/
CCCCCC[N+](C)(C)CCSSCC[N+](C)(C)CCCCCC,-2.6,-11.4,0.1,/,-2.4
CC(C)(C)OC(=O)N(CCc1ccccc1)Cc1ccc(OCc2cccc(NC(=O)C3CCC3)c2)cc1,/,6.9,0.0,/,-20.2
O=C(C[C@H]1CC[C@@H]2[C@H](COC[C@H](O)CN2C(=O)c2ccccc2F)O1)N1CCOCC1,-5.4,-9.0,0.2,-2.9,-3.5
CS(=O)(=O)Nc1ccc2c(c1)[C@@H]1C[C@@H](CC(=O)NCCc3ccccc3)O[C@@H](CO)[C@@H]1O2,-1.4,-5.6,-0.2,-0.2,-0.1
COc1ccc(NC(=O)c2cccc(S(=O)(=O)N3CCc4ccccc43)c2)c(OC)c1,/,-16.8,43.7*,-4.2,6.3
Cc1c(NC(=O)COC(=O)C2(c3ccc(F)cc3)CCCC2)c(=O)n(-c2ccccc2)n1C,-4.9,-7.3,43.3*,-4.4,-1.4
C[C@H](CO)N1C[C@H](C)[C@H](CN(C)C(=O)Nc2ccc(C(F)(F)F)cc2)Oc2ccc(NC(=O)CCC(F)(F)F)cc2C1=O,1.0,/,-0.4,1.3,3.4
C[C@H](CO)N1C[C@H](C)[C@H](CN(C)Cc2ccc(-c3ccccc3)cc2)Oc2ccc(NC(=O)C3CCCCC3)cc2C1=O,-17.1,-4.7,-0.2,2.3,-3.4
COc1ccc(N(C(=O)Cc2cccs2)C(C(=O)NC2CCCC2)c2ccncc2)cc1OC (stereo not given),-0.2,2.0,-0.2,0.4,13.7
C[C@@H]1CN([C@H](C)CO)C(=O)c2cc(NS(=O)(=O)c3cn(C)cn3)ccc2O[C@@H]1CN(C)Cc1ccc(C(F)(F)F)cc1,0.7,/,0.1,1.3,37.6
On1nnc2ccc(C(F)(F)F)cc21,0.0,9.6,43.5*,-1.5,/
C[C@H](CO)N1C[C@H](C)[C@H](CN(C)CC2CC2)Oc2c(NS(C)(=O)=O)cccc2C1=O,3.6,-8.2,0.0,-1.5,5.8
O=C(CC1C[C@H](C(=O)N2CCCCC2)[C@@]2(CCc3ccccc3)c3[nH]c4ccccc4c3CCN2C1=O)NCc1cccc(C(F)(F)F)c1 (stereo not given in full),-2.0,/,0.2,/,3.9
CSc1cccc(NC(=O)CCNC(=O)c2ccco2)c1,2.7,-0.1,43.2*,-2.4,2.7
COCC#Cc1cnc2c(c1)C(=O)N([C@@H](C)CO)C[C@@H](C)[C@H](CN(C)C(=O)c1ccc3c(c1)OCO3)O2,-0.9,/,-0.1,0.2,0.1
CC=Cc1ccc2n(c1=O)C[C@@H]1[C@@H](CO)[C@H](C(=O)NC3CCCC3)N(CCC)[C@H]21 (mixture of isomers),15.4*,/,/,1.8,6.4
COC(=O)c1cc(C#N)c(OC)nc1C,-1.4,-16.0,43.0*,2.4,1.7
O=C1NC(Cc2ccc(O)cc2)c2nc3ccc(F)cc3c(=O)n2-c2ncccc21 (stereo not given),21.5*,-8.5,0.1,7.6,/
COc1ccc(NC(=O)C2=CC=CN3CCS(=O)(=O)N=C23)c(OC)c1,27.5*,-0.7,-0.1,0.1,9.0
